{"source": "ChEMBL document CHEMBL4177526", "about": "“Discovery and structure activity relationship of the first potent cryptosporidium FIKK kinase inhibitor” (Bioorg Med Chem, 2017)", "key": {"[1]": {"target": "Serine/threonine-protein kinase PAK 5 (Homo sapiens) (UniProt Q9P286)", "assay": "Inhibition of human PAK5 (2 to 719 residues) assessed as residual activity at 500 nM in presence of 33P-ATP by filter binding assay relative to control"}, "[2]": {"target": "Phosphorylase b kinase gamma catalytic chain, skeletal muscle/heart isoform (Homo sapiens) (UniProt Q16816)", "sequence (Q16816 whole entry, looked up, the tested form may be a part, canonical isoform)": "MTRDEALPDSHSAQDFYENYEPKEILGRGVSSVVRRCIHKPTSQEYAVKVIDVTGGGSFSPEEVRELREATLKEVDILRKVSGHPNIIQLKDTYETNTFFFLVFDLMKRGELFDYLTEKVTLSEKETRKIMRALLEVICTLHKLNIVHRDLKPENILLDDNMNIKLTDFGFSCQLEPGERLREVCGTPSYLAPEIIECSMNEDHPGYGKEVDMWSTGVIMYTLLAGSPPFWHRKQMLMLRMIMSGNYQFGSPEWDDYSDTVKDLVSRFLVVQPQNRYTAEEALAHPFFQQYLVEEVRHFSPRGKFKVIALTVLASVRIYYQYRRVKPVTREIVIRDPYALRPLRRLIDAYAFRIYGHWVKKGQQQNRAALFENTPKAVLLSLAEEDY", "assay": "Inhibition of human PHKgamma1 (2 to 297 residues) assessed as residual activity at 500 nM in presence of 33P-ATP by filter binding assay relative to control"}, "[3]": {"target": "Mitogen-activated protein kinase 8 (Homo sapiens) (UniProt P45983)", "assay": "Inhibition of human JNK1 (1 to 384 residues) assessed as residual activity at 500 nM in presence of 33P-ATP by filter binding assay relative to control"}, "[4]": {"target": "Tau-tubulin kinase 2 (Homo sapiens) (UniProt Q6IQ55)", "assay": "Inhibition of human TTBK2 (1 to 450 residues) assessed as residual activity at 500 nM in presence of 33P-ATP by filter binding assay relative to control"}, "[5]": {"target": "Calcium/calmodulin-dependent protein kinase kinase 2 (Homo sapiens) (UniProt Q96RR4)", "assay": "Inhibition of human CAMKKbeta (1 to 541 residues) assessed as residual activity at 500 nM in presence of 33P-ATP by filter binding assay relative to control"}, "[6]": {"target": "Protein kinase C zeta type (Homo sapiens) (UniProt Q05513)", "assay": "Inhibition of human PKCzeta (2 to 592 residues) assessed as residual activity at 500 nM in presence of 33P-ATP by filter binding assay relative to control"}, "[7]": {"target": "Serine/threonine-protein kinase ULK2 (Homo sapiens) (UniProt Q8IYT8)", "sequence (Q8IYT8 whole entry, the tested form may be a part)": "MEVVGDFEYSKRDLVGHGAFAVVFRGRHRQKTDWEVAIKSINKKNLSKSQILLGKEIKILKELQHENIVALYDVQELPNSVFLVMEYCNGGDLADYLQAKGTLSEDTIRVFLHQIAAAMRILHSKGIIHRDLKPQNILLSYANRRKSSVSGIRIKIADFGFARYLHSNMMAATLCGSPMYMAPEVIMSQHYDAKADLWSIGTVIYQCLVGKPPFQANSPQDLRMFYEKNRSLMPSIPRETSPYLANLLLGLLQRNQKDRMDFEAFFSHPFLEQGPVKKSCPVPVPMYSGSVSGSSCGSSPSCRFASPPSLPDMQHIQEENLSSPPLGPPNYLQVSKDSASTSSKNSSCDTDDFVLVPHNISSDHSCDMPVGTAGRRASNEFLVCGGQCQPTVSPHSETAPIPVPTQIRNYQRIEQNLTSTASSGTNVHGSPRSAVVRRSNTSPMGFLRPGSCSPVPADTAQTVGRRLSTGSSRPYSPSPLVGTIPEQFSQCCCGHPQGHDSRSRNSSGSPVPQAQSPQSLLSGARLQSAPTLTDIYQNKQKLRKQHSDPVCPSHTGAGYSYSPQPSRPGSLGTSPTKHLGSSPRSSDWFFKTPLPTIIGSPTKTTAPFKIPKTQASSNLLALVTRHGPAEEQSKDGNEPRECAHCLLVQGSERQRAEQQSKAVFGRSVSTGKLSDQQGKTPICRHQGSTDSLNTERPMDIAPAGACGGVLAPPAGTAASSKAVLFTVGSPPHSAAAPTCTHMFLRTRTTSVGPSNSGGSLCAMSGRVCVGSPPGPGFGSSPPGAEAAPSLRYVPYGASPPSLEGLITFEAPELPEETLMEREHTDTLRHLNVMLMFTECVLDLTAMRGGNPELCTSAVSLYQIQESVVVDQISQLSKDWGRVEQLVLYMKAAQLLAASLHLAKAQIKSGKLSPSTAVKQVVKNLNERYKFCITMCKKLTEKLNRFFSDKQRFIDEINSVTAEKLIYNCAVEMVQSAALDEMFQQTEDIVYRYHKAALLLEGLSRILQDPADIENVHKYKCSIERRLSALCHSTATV", "assay": "Inhibition of human ULK2 (1 to 1036 residues) assessed as residual activity at 500 nM in presence of 33P-ATP by filter binding assay relative to control"}, "[8]": {"target": "cAMP-dependent protein kinase catalytic subunit alpha (Homo sapiens) (UniProt P17612)", "assay": "Inhibition of human PKAalpha (2 to 351 residues) assessed as residual activity at 500 nM in presence of 33P-ATP by filter binding assay relative to control"}, "[9]": {"test_system": "RAC-alpha serine/threonine-protein kinase (Homo sapiens), P31749 [S473D]", "assay": "Inhibition of human PKBalpha S473D mutant (118 to 480 residues) assessed as residual activity at 500 nM in presence of 33P-ATP by filter binding assay relative to control"}, "[10]": {"target": "Inhibitor of nuclear factor kappa-B kinase subunit beta (Homo sapiens) (UniProt O14920)", "sequence (O14920 whole entry, the tested form may be a part)": "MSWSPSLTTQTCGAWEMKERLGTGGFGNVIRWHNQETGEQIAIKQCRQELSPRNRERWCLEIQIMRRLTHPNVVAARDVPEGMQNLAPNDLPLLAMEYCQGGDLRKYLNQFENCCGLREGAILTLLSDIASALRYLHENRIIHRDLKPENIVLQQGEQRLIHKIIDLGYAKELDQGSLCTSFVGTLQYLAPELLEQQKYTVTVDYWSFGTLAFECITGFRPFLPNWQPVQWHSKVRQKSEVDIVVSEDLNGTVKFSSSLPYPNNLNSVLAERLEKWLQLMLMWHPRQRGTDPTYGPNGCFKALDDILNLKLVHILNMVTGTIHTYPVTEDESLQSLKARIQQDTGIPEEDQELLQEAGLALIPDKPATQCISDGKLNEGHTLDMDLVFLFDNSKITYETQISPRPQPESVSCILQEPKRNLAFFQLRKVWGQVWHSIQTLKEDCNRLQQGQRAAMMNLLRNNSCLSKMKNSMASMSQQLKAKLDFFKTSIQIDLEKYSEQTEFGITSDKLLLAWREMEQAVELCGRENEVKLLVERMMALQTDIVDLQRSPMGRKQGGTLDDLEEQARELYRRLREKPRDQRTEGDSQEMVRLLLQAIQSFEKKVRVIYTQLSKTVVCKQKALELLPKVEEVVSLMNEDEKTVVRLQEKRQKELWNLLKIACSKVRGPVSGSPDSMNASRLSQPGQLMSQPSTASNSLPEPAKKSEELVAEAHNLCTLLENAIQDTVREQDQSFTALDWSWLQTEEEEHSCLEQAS", "assay": "Inhibition of human IKKbeta (1 to 736 residues) assessed as residual activity at 500 nM in presence of 33P-ATP by filter binding assay relative to control"}, "[11]": {"target": "Serine/threonine-protein kinase 26 (Homo sapiens) (UniProt Q9P289)", "assay": "Inhibition of human MST4 (1 to 416 residues) assessed as residual activity at 500 nM in presence of 33P-ATP by filter binding assay relative to control"}, "[12]": {"target": "Calcium/calmodulin-dependent protein kinase type 1 (Homo sapiens) (UniProt Q14012)", "assay": "Inhibition of human CAMK1 (2 to 369 residues) assessed as residual activity at 500 nM in presence of 33P-ATP by filter binding assay relative to control"}, "[13]": {"target": "Tau-tubulin kinase 1 (Homo sapiens) (UniProt Q5TCY1)", "assay": "Inhibition of human TTBK1 (1 to 1321 residues) assessed as residual activity at 500 nM in presence of 33P-ATP by filter binding assay relative to control"}, "[14]": {"target": "Interleukin-1 receptor-associated kinase 1 (Homo sapiens) (UniProt P51617)", "assay": "Inhibition of human IRAK1 (1 to 712 residues) assessed as residual activity at 500 nM in presence of 33P-ATP by filter binding assay relative to control"}, "[15]": {"target": "CDK9/cyclin T1 (Homo sapiens) (UniProt O60563+P50750)", "assay": "Inhibition of human CDK9 (1 to 372 residues)/cyclinT1 (1 to 726 residues) assessed as residual activity at 500 nM in presence of 33P-ATP by filter binding assay relative to control", "assay_type": "protein-complex assay"}, "[16]": {"target": "Serine/threonine-protein kinase ULK1 (Homo sapiens) (UniProt O75385)", "sequence (O75385 whole entry, the tested form may be a part)": "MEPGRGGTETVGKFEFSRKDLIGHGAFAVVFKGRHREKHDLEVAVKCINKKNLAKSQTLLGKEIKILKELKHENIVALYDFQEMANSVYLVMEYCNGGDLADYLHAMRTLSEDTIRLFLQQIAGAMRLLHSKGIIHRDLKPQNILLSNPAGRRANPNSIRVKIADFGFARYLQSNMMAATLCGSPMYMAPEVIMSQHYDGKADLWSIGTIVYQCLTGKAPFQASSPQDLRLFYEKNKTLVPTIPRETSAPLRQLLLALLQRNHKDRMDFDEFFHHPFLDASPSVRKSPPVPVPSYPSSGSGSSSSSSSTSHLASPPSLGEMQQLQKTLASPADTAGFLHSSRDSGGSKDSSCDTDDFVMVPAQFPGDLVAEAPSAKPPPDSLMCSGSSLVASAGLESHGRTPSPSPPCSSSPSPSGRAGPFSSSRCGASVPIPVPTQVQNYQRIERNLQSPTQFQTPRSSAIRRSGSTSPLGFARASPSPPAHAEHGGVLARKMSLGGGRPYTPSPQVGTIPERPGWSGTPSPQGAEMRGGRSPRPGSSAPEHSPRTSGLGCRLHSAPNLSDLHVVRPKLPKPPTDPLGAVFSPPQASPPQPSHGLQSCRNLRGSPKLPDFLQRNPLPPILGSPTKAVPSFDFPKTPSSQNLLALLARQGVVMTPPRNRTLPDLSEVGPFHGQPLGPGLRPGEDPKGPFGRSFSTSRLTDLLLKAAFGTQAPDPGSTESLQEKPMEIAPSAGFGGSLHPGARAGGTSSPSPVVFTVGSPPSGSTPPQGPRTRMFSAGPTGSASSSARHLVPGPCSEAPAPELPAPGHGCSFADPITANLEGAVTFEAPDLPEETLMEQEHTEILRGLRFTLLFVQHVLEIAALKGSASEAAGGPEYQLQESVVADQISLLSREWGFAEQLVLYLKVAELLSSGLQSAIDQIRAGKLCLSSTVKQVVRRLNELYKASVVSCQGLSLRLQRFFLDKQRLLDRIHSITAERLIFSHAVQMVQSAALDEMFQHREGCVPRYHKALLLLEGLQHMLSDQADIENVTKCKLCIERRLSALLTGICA", "assay": "Inhibition of human ULK1 (2 to 1050 residues) assessed as residual activity at 500 nM in presence of 33P-ATP by filter binding assay relative to control"}, "[17]": {"target": "Ribosomal protein S6 kinase alpha-3 (Homo sapiens) (UniProt P51812)", "sequence (P51812 whole entry)": "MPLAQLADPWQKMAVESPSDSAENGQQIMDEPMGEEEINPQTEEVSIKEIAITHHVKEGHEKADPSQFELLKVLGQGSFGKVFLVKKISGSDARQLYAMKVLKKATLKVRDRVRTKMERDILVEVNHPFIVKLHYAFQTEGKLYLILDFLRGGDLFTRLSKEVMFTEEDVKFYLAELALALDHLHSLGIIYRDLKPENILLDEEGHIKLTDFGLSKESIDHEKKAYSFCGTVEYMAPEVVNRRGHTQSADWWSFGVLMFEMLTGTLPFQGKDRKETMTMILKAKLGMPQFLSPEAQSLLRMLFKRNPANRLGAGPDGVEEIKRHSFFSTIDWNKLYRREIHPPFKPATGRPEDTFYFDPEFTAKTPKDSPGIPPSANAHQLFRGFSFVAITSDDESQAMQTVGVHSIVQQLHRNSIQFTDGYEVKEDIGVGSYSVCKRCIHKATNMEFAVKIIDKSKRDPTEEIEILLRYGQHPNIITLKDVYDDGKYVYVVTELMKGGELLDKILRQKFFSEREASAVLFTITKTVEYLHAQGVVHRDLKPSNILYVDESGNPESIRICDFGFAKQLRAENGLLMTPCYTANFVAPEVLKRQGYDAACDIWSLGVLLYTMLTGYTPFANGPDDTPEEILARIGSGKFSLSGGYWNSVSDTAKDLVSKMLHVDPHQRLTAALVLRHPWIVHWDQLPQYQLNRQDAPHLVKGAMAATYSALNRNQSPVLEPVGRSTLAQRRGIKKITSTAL", "assay": "Inhibition of human RSK2 assessed as residual activity at 500 nM in presence of 33P-ATP by filter binding assay relative to control"}, "[18]": {"target": "Tyrosine-protein kinase ZAP-70 (Homo sapiens) (UniProt P43403)", "assay": "Inhibition of human ZAP70 (1 to 619 residues) assessed as residual activity at 500 nM in presence of 33P-ATP by filter binding assay relative to control"}, "[19]": {"target": "Serine/threonine-protein kinase 33 (Homo sapiens) (UniProt Q9BYT3)", "sequence (Q9BYT3 whole entry, looked up, the tested form may be a part)": "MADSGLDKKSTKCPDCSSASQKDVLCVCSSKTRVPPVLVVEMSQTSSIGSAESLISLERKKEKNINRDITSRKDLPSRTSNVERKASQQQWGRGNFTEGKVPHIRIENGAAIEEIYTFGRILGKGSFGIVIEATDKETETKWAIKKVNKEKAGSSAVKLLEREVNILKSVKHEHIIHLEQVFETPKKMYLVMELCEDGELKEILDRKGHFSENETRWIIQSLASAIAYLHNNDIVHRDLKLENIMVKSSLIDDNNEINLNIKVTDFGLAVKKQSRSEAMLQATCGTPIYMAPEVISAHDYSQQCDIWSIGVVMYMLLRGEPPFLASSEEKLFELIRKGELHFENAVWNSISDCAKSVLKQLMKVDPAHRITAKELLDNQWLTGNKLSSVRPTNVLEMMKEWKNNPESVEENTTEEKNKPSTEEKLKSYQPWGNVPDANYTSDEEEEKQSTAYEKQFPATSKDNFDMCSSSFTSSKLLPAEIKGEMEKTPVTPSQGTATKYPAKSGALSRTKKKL", "assay": "Inhibition of human STK33 (1 to 514 residues) assessed as residual activity at 500 nM in presence of 33P-ATP by filter binding assay relative to control"}, "[20]": {"target": "Maternal embryonic leucine zipper kinase (Homo sapiens) (UniProt Q14680)", "assay": "Inhibition of human MELK (2 to 651 residues) assessed as residual activity at 500 nM in presence of 33P-ATP by filter binding assay relative to control"}, "[21]": {"target": "Proto-oncogene tyrosine-protein kinase LCK (Mus musculus) (UniProt P06240)", "sequence (P06240 2-509 limits assumed)": "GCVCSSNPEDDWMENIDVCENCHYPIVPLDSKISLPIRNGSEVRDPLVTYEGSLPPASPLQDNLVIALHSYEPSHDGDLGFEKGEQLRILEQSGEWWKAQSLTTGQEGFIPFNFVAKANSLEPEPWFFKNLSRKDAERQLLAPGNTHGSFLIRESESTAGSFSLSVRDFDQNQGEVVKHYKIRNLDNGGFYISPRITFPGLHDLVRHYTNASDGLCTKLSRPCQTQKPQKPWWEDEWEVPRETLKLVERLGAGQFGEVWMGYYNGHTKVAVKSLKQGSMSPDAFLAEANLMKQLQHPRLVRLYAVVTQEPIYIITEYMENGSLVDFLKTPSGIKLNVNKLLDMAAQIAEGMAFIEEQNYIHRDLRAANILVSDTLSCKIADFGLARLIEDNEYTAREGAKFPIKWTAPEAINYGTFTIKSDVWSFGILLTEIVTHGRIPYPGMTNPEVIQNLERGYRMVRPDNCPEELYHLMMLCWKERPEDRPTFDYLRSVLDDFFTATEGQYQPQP", "assay": "Inhibition of mouse LCK (2 to 509 residues) assessed as residual activity at 500 nM in presence of 33P-ATP by filter binding assay relative to control"}, "TAK1/TAB1 (Homo sapiens)": {"target": "TAK1/TAB1 (Homo sapiens) (UniProt Q15750+O43318)", "assay": "Inhibition of human TAK1 (1 to 303 residues)/TAB1 (437 to 504 residues) assessed as residual activity at 500 nM in presence of 33P-ATP by filter binding assay relative to control", "assay_type": "protein-complex assay"}, "Cryptosporidium parvum": {"test_system": "Cryptosporidium parvum", "assay": "Antiparasitic activity against Cryptosporidium parvum Iowa oocysts infected in human HCT8 cells pretreated prior to infection measured after 48 hrs by fluorescein labeled Vicia villosa lectin/Hoechst 33258 staining based epifluorescence microscopic analysis", "assay_type": "functional, organism-based", "settings": "Cryptosporidium parvum, Iowa, HCT-8; read-out: EC50", "method_in_brief": "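HCT-8 cells grown in RPMI-1640 with 10% heat-inactivated FBS and penicillin. Three-fold compound dilutions in culture medium were added to confluent cells before about 5500 excysted C. parvum Iowa oocysts per well. After 48 h, cells were fixed with 4% paraformaldehyde and permeabilized. Vacuoles were stained with fluorescein-Vicia villosa lectin (1.33 µg/mL, 1 h, 37 °C) and nuclei with Hoechst 33258, then imaged by epifluorescence microscopy.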"}, "[22]": {"target": "serine/threonine-protein kinase D1 (Homo sapiens) (UniProt Q15139)", "assay": "Inhibition of human PKD1 (2 to 912 residues) at 500 nM in presence of 33P-ATP by filter binding assay relative to control"}}, "data": [{"molecule": "Cc1cccc(-c2nc(N)sc2-c2ccc3ncccc3n2)c1", "values": [{"measurement": "Activity", "setting": "[1]", "value": 107, "unit": "%"}, {"measurement": "Activity", "setting": "[2]", "value": 107, "unit": "%"}, {"measurement": "Activity", "setting": "[3]", "value": 134, "unit": "%"}, {"measurement": "Activity", "setting": "[4]", "value": 125, "unit": "%"}, {"measurement": "Activity", "setting": "[5]", "value": 124, "unit": "%"}, {"measurement": "Activity", "setting": "[6]", "value": 123, "unit": "%"}, {"measurement": "Activity", "setting": "[7]", "value": 118, "unit": "%"}, {"measurement": "Activity", "setting": "[8]", "value": 115, "unit": "%"}, {"measurement": "Activity", "setting": "[9]", "value": 115, "unit": "%"}, {"measurement": "Activity", "setting": "[10]", "value": 114, "unit": "%"}, {"measurement": "Activity", "setting": "[11]", "value": 113, "unit": "%"}, {"measurement": "Activity", "setting": "[12]", "value": 112, "unit": "%"}, {"measurement": "Activity", "setting": "[13]", "value": 112, "unit": "%"}, {"measurement": "Activity", "setting": "[14]", "value": 109, "unit": "%"}, {"measurement": "Activity", "setting": "[15]", "value": 106, "unit": "%"}, {"measurement": "Activity", "setting": "[16]", "value": 106, "unit": "%"}, {"measurement": "Activity", "setting": "[17]", "value": 100, "unit": "%"}, {"measurement": "Activity", "setting": "[18]", "value": 97, "unit": "%"}, {"measurement": "Activity", "setting": "[19]", "value": 97, "unit": "%"}, {"measurement": "Activity", "setting": "[20]", "value": 91, "unit": "%"}, {"measurement": "Activity", "setting": "[21]", "value": 85, "unit": "%"}, {"measurement": "Activity", "setting": "TAK1/TAB1 (Homo sapiens)", "value": 40, "unit": "%"}, {"measurement": "EC50", "setting": "Cryptosporidium parvum", "value": 2600, "unit": "nM"}, {"measurement": "inhibition", "setting": "[22]", "value": 91, "unit": "%"}]}]}
